ChEMBL document CHEMBL3259728, “Design, synthesis and biological evaluation of some novel substituted quinazolines as antitumor agents” (2014)

What was measured:
Type in all cases: functional
KM12 = assay: Growth inhibition of human KM12 cells assessed as cell growth at 10^-4 M after 48 hrs by SRB assay; conditions: KM12, 48 h, read-out: Activity
NCI-H460 [1] = assay: Growth inhibition of human NCI-H460 cells assessed as cell growth at 10^-4 M after 48 hrs by SRB assay; conditions: NCI-H460, 48 h, read-out: Activity
RPMI-8226 [2] = assay: Growth inhibition of human RPMI8226 cells assessed as cell growth at 10^-4 M after 48 hrs by SRB assay; conditions: RPMI-8226, 48 h, read-out: Activity
SK-MEL-5 = assay: Growth inhibition of human SK-MEL-5 cells assessed as cell growth at 10^-8 M after 48 hrs by SRB assay; conditions: SK-MEL-5, 48 h, read-out: Activity
RPMI-8226 [3] = assay: Growth inhibition of human RPMI8226 cells assessed as cell growth at 10^-8 M after 48 hrs by SRB assay; conditions: RPMI-8226, 48 h, read-out: Activity
A498 [4] = assay: Growth inhibition of human A498 cells assessed as cell growth at 10^-5 M after 48 hrs by SRB assay; conditions: A498, 48 h, read-out: Activity
How it was run: (§1)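 Five-dose NCI panel protocol. Each dose (10^-4 to 10^-8 M, 10-fold steps) was given as 48 h continuous exposure, and protein was measured by SRB staining. Percentage growth at each level is [(Ti−Tz)/(C−Tz)]×100, where Tz is time-zero absorbance and C is untreated control.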

[5] = Growth inhibition of human NCI-ADR-RES cells assessed as cell growth at 10^-5 M after 48 hrs by SRB assay; conditions: read-out: Activity
SNB-19 = assay: Growth inhibition of human SNB19 cells assessed as cell growth at 10^-5 M after 48 hrs by SRB assay; conditions: SNB-19, 48 h, read-out: Activity
HCT-116 [6] = assay: Growth inhibition of human HCT116 cells assessed as cell growth at 10^-5 M after 48 hrs by SRB assay; conditions: HCT-116, 48 h, read-out: Activity
PC-3 [7] = assay: Growth inhibition of human PC3 cells assessed as cell growth at 10^-6 M after 48 hrs by SRB assay; conditions: PC-3, 48 h, read-out: Activity
[8] = Growth inhibition of human OVCAR3 cells assessed as cell growth at 10^-6 M after 48 hrs by SRB assay; conditions: OVCAR-3, 48 h, read-out: Activity
HOP-62 = assay: Growth inhibition of human HOP62 cells assessed as cell growth at 10^-4 M after 48 hrs by SRB assay; conditions: HOP-62, 48 h, read-out: Activity
[9] = Growth inhibition of human HCT15 cells assessed as cell growth at 10^-7 M after 48 hrs by SRB assay; conditions: HCT-15, 48 h, read-out: Activity
HCT-116 [10] = assay: Growth inhibition of human HCT116 cells assessed as cell growth at 10^-7 M after 48 hrs by SRB assay; conditions: HCT-116, 48 h, read-out: Activity
PC-3 [11] = assay: Growth inhibition of human PC3 cells assessed as cell growth at 10^-8 M after 48 hrs by SRB assay; conditions: PC-3, 48 h, read-out: Activity
786-0 = assay: Growth inhibition of human 786-0 cells assessed as cell growth at 10^-8 M after 48 hrs by SRB assay; conditions: 786-0, 48 h, read-out: Activity; how it was run: as §1
A498 [12] = assay: Cytotoxicity against human A498 cells after 48 hrs by SRB assay; conditions: A498, 48 h
How it was run: (§2)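 NCI 60-cell-line panel of human tumour lines from nine cancer types. Continuous 48 h exposure at five 10-fold dilutions from 10^-4 to 10^-8 M, with 5-FU as positive control. SRB protein stain read spectrophotometrically at time zero, untreated control and each concentration. GI50, TGI and LC50 were derived from the [(Ti−Tz)/(C−Tz)]×100 growth relations, and out-of-range values are given as > or < the tested limits.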

[13] = Cytotoxicity against human OVCAR8 cells after 48 hrs by SRB assay; conditions: OVCAR-8, 48 h; how it was run: as §2
SF-295 = assay: Cytotoxicity against human SF295 cells after 48 hrs by SRB assay; conditions: SF-295, 48 h; how it was run: as §2
SW-620 [14] = assay: Cytotoxicity against human SW620 cells after 48 hrs by SRB assay; conditions: SW-620, 48 h; how it was run: as §2
SW-620 [15] = assay: Growth inhibition of human SW620 cells assessed as cell growth at 10^-6 M after 48 hrs by SRB assay; conditions: SW-620, 48 h, read-out: Activity
NCI-H460 [16] = assay: Growth inhibition of human NCI-H460 cells assessed as cell growth at 10^-6 M after 48 hrs by SRB assay; conditions: NCI-H460, 48 h, read-out: Activity
[17] = Cytotoxicity against human Hs578T cells after 48 hrs by SRB assay; conditions: Hs-578T; how it was run: as §2
SN12C [18] = assay: Growth inhibition of human SN12C cells assessed as cell growth at 10^-7 M after 48 hrs by SRB assay; conditions: read-out: Activity
SR = assay: Growth inhibition of human SR cells assessed as cell growth at 10^-7 M after 48 hrs by SRB assay; conditions: read-out: Activity
[19] = Growth inhibition of human Hs578T cells assessed as cell growth at 10^-8 M after 48 hrs by SRB assay; conditions: Hs-578T, read-out: Activity
K562 = assay: Cytotoxicity against human K562 cells after 48 hrs by SRB assay; conditions: K562, 48 h; how it was run: as §2
T47D = assay: Growth inhibition of human T47D cells assessed as cell growth at 10^-4 M after 48 hrs by SRB assay; conditions: read-out: Activity
SN12C [20] = assay: Growth inhibition of human SN12C cells assessed as cell growth at 10^-4 M after 48 hrs by SRB assay; conditions: read-out: Activity
[21] = Growth inhibition of human OVCAR3 cells assessed as cell growth at 10^-4 M after 48 hrs by SRB assay; conditions: OVCAR-3, 48 h, read-out: Activity
[22] = Growth inhibition of human UACC62 cells assessed as cell growth at 10^-4 M after 48 hrs by SRB assay; conditions: UACC-62, 48 h, read-out: Activity
[23] = read-out: LC50 (the source's name)
[24] = read-out: pLC50 (the source's name) (converted)

For `Cc1ccc(-c2nc3ccc(Cl)cc3c(=O)n2/N=C/c2ccccc2)cc1`, the growth at 100 µM (KM12) was 63%, the growth at 100 µM (NCI-H460 [1]) was 24% and the growth at 100 µM (RPMI-8226 [2]) was 60%. The growth at 0.01 µM (SK-MEL-5) was 94%, the growth at 0.01 µM (RPMI-8226 [3]) was 95% and the growth at 10 µM (A498 [4]) was 40%. For the same compound, the growth at 10 µM [5] was 48%, the growth at 10 µM (SNB-19) was 34% and the growth at 10 µM (HCT-116 [6]) was 37%. It also gave a growth at 1 µM (PC-3 [7]) of 86%, a growth at 1 µM [8] of 94% and a growth at 100 µM (HOP-62) of -64%. For the same compound, the growth at 0.1 µM [9] was 92%, the growth at 0.1 µM (HCT-116 [10]) was 96% and the growth at 0.01 µM (PC-3 [11]) was 92%. The growth at 0.01 µM (786-0) was 90%, the GI50 (A498 [12]; read-out: GI50) was 5.91 µM and the CC50 (A498 [12]; [23]) was greater than 100 µM. For the same compound, the TGI (A498 [12]; read-out: TGI) was greater than 100 µM, the GI50 (A498 [12]; read-out: pGI50 (converted)) was 5.89 µM and the CC50 (A498 [12]; [24]) was greater than 100 µM. The TGI (A498 [12]; read-out: pTGI) was greater than 100 µM, the GI50 ([13]; read-out: GI50) was 4.58 µM and the CC50 [13, 23] was greater than 100 µM. For the same compound, the TGI ([13]; read-out: TGI) was greater than 100 µM, the GI50 ([13]; read-out: pGI50 (converted)) was 4.57 µM and the CC50 [13, 24] was greater than 100 µM. For the same compound, the TGI ([13]; read-out: pTGI) was greater than 100 µM, the GI50 (SF-295; read-out: GI50) was 4.73 µM and the CC50 (SF-295; [23]) was greater than 100 µM. It also gave a TGI (SF-295; read-out: TGI) greater than 100 µM, a GI50 (SF-295; read-out: pGI50 (converted)) of 4.79 µM and a CC50 (SF-295; [24]) greater than 100 µM. The TGI (SF-295; read-out: pTGI) was greater than 100 µM, the GI50 (SW-620 [14]; read-out: GI50) was greater than 100 µM and the CC50 (SW-620 [14]; [23]) was greater than 100 µM. For the same compound, the TGI (SW-620 [14]; read-out: TGI) was greater than 100 µM, the GI50 (SW-620 [14]; read-out: pGI50 (converted)) was greater than 100 µM and the CC50 (SW-620 [14]; [24]) was greater than 100 µM. It also gave a TGI (SW-620 [14]; read-out: pTGI) greater than 100 µM, a growth at 1 µM (SW-620 [15]) of 89% and a growth at 1 µM (NCI-H460 [16]) of 85%. It also gave a GI50 ([17]; read-out: GI50) of 2.62 µM, an LC50 (concentration giving 50% net cell kill) ([17]; read-out: LC50) greater than 100 µM and a TGI ([17]; read-out: TGI) of 17.2 µM. The GI50 ([17]; read-out: pGI50 (converted)) was 2.63 µM, the LC50 (concentration giving 50% net cell kill) ([17]; read-out: pLC50 (converted)) was greater than 100 µM and the TGI ([17]; read-out: pTGI (converted)) was 17.4 µM. For the same compound, the growth at 0.1 µM (SN12C [18]) was 92%, the growth at 0.1 µM (SR) was 93% and the growth at 0.01 µM [19] was 87%. For the same compound, the GI50 (K562; read-out: GI50) was greater than 100 µM, the LC50 (K562; read-out: LC50) was greater than 100 µM and the TGI (K562; read-out: TGI) was greater than 100 µM. The GI50 (K562; read-out: pGI50 (converted)) was greater than 100 µM, the LC50 (K562; read-out: pLC50 (converted)) was greater than 100 µM and the TGI (K562; read-out: pTGI) was greater than 100 µM. It also gave a growth at 100 µM (T47D) of 14%, a growth at 100 µM (SN12C [20]) of 42% and a growth at 100 µM [21] of 15%. For the same compound, the growth at 100 µM [22] was 32%.
